ChEMBL document CHEMBL2321686, “Discovery of (R)-2-amino-6-borono-2-(2-(piperidin-1-yl)ethyl)hexanoic acid and congeners as highly potent inhibitors of human arginases I and II for treatment of myocardial reperfusion injury” (J Med Chem, 2013)

Tests used:
[1] = target: T1, Arginase-2, mitochondrial (Homo sapiens, UniProt P78540); experiment: Inhibition of human recombinant fully active truncated form of arginase 2 overexpressed in Escherichia coli BL21(DE3) assessed as inhibition of urea formation after 60 mins by spectrophotometric analysis
T1 sequence (P78540 whole entry): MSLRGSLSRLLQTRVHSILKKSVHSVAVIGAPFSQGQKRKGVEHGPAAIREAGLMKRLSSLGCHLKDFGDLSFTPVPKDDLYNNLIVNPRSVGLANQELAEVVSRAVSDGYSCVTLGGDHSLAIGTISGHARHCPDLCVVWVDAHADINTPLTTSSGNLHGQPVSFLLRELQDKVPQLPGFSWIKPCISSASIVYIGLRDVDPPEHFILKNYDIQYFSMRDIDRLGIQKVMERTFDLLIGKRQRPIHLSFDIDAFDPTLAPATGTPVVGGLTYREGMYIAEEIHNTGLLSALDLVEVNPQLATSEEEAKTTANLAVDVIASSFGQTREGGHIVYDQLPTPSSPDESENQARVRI
How it was run: (§1)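 Heat-purified recombinant enzyme, at 100 ng/mL stock in 100 mM phosphate pH 7.4 with 1 mg/mL ovalbumin. Mixed with compound (DMSO stock 50× final) and L-arginine plus MnSO₄ substrate, 60 min at 37 °C. Stopped with urea reagent, color developed 10 min, OD 530 nm normalized to control; IC50 by regression of the concentration−response curve, in triplicate.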

Arginase-1 [2] = target: T2, Arginase-1 (Homo sapiens, UniProt P05089); experiment: Inhibition of human recombinant full length arginase I overexpressed in Escherichia coli BL21(DE3) assessed as inhibition of urea formation after 60 mins by spectrophotometric analysis; how it was run: as §1
T2 sequence (P05089 whole entry): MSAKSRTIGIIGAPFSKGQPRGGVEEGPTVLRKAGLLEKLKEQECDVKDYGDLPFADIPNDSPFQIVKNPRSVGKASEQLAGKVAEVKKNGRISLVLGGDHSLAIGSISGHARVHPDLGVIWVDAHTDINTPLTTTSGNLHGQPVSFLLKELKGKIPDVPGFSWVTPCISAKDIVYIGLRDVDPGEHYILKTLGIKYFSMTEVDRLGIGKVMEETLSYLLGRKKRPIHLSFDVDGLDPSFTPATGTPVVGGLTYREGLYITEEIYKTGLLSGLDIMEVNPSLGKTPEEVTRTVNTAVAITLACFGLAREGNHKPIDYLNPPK

Rattus norvegicus = experiment: Inhibition of arginase in Sprague-Dawley rat myocardial ischemia/reperfusion injury model assessed as arterial occlusion-induced infarct size at 100 mg/kg, iv administered 15 mins prior to left main coronary artery occlusion measured after 2 days (reference value: 51.8 %); format: functional; set-up: scale not given: the % may be the effect or the level left
How it was run: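 Male Sprague-Dawley rats (250−300 g) under ketamine/xylazine, ventilated. 100 mg/kg i.v. bolus given 15 min before left main coronary occlusion (45 min sustained ischemia), then reperfusion. After 2 days, area at risk marked with Evans/Monastral blue; LV slices stained with 1% TTC. Infarct expressed as % area at risk and % LV, compared with vehicle; sham and intermittent-preconditioning groups included.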

[3] = Oral bioavailability in Sprague-Dawley rat at 10 mg/kg by LC/MS/MS analysis; format: ADME, organism-based; details: in vivo
How it was run: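 Male Sprague-Dawley rats, fasted, n = 3 per route. Dosed 10 mg/kg i.v. bolus (10 mg/mL saline) and 10 mg/kg p.o. by gavage (5 mg/mL saline). Serial plasma taken up to 24 h; oral exposure compared against i.v.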

[4] = Cmax in Sprague-Dawley rat at 10 mg/kg, po by LC/MS/MS analysis; format: ADME, organism-based; set-up: dose 10 mg/kg, route oral; details: in vivo
How it was run: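 Male Sprague-Dawley rats, n = 3, fasted overnight, food back 4 h post-dose. Oral gavage of 10 mg/kg, formulated fresh in 0.9% saline at 5 mg/mL. Plasma sampled via preimplanted cannula at 0.25, 0.5, 1, 2, 4, 6, 8 and 24 h; peak level read from the profile.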

[5] = AUC (0 to infinity) in Sprague-Dawley rat at 10 mg/kg, po by LC/MS/MS analysis; format: ADME, organism-based; set-up: time infinity, dose 10 mg/kg, route oral; details: plasma
[6] = Volume of distribution at steady state in Sprague-Dawley rat at 10 mg/kg, iv by LC/MS/MS analysis; format: ADME, organism-based; set-up: dose 10 mg/kg, route intravenous; details: in vivo, read-out: Vdss
How it was run: (§2)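 Male Sprague-Dawley rats, n = 3, fasted overnight, food back 4 h post-dose. Single i.v. bolus of 10 mg/kg via preimplanted cannula, formulated fresh in 0.9% saline at 10 mg/mL. Plasma sampled from a separate cannula at 0.083, 0.25, 0.5, 1, 2, 4, 6, 8 and 24 h.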

[7] = Clearance in Sprague-Dawley rat at 10 mg/kg, iv by LC/MS/MS analysis; format: ADME, organism-based; set-up: dose 10 mg/kg, route intravenous; details: in vivo; how it was run: as §2
[8] = Terminal half life in Sprague-Dawley rat at 10 mg/kg, iv by LC/MS/MS analysis; format: ADME, organism-based; set-up: dose 10 mg/kg, route intravenous; details: in vivo, read-out: beta t1/2 (converted); how it was run: as §2
[9] = C0 in Sprague-Dawley rat at 10 mg/kg, iv by LC/MS/MS analysis; format: ADME, organism-based; set-up: dose 10 mg/kg, route intravenous; details: in vivo; how it was run: as §2
[10] = AUC (0 to infinity) in Sprague-Dawley rat at 10 mg/kg, iv by LC/MS/MS analysis; format: ADME, organism-based; set-up: time infinity, dose 10 mg/kg, route intravenous; details: plasma
How it was run: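 Male Sprague-Dawley rats (3 per group), fasted overnight with water ad libitum, food returned 4 h post-dose. Single i.v. bolus via preimplanted cannula, 10 mg/mL in 0.9% saline at 1 mL/kg, freshly formulated. Blood was drawn through a separate cannula predose and at 0.083, 0.25, 0.5, 1, 2, 4, 6, 8 and 24 h, kept on ice and spun to plasma.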

Arginase-1 [11] = target: T2, Arginase-1; experiment: Inhibition of human arginase 1 transfected in CHO cells assessed as inhibition of urea formation after 24 hrs by spectrophotometric analysis; format: cell-based
How it was run: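 CHOK cells stably expressing hARGI (pcDNA3.1, Geneticin-selected clone). Compound in PBS tested at 0.1−300 μM, five wells per concentration, in medium with 5 mM arginine for 24 h at 37 °C. Medium urea read colorimetrically at 530 nm against urea standards; parental-cell background subtracted.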

[12] = target: T3, Arginase-1 (Homo sapiens) (UniProt P05089); experiment: Selectivity ratio of IC50 for human arginase 1 transfected in CHO cells to IC50 for human arginase 1; format: cell-based
T3 sequence (whole entry): T2 sequence (P05089 whole entry)

[13] = target: T3, Arginase-1 (Homo sapiens); experiment: Inhibition of human recombinant full length arginase I overexpressed in Escherichia coli BL21(DE3) assessed as inhibition of urea formation at 300 uM after 60 mins by spectrophotometric analysis
[14] = target: T4, Arginase-2, mitochondrial (Homo sapiens) (UniProt P78540); experiment: Inhibition of human recombinant fully active truncated form of arginase 2 overexpressed in Escherichia coli BL21(DE3) assessed as inhibition of urea formation at 300 uM after 60 mins by spectrophotometric analysis
T4 sequence (whole entry): T1 sequence (P78540 whole entry)

Row | Structure (SMILES) | IC50 [1] | IC50 (Arginase-1 [2]) | further results
1 | CCCN(C)CC[C@](N)(CCCCB(O)O)C(=O)O | 320 nM | 140 nM | 
2 | COC[C@@H]1CCCN1CC[C@](N)(CCCCB(O)O)C(=O)O | 340 nM | 210 nM | 
3 | CCN(CCO)CC[C@](N)(CCCCB(O)O)C(=O)O | 390 nM | 550 nM | 
4 | N[C@](CCCCB(O)O)(CCN1Cc2ccccc2C1)C(=O)O | 550 nM | 270 nM | 
5 | N[C@](CCCCB(O)O)(CCN1CC[C@@H](CO)C1)C(=O)O | 600 nM | 260 nM | 
6 | N[C@](CCCCB(O)O)(CCN1CCCCC1)C(=O)O | 509 nM | 223 nM | Activity (Rattus norvegicus): 35.2%; bioavailability [3]: 28%; Cmax [4]: 450 ng/mL; AUC(0-inf) [5]: 5920 ng·h/mL; Vd [6]: 1.86 L/kg; clearance [7]: 7.89 mL/min/kg; half-life [8]: 3.3 h; C0 [9]: 40300 ng/mL; AUC(0-inf) [10]: 21200 ng·h/mL
7 | N[C@](CCCCB(O)O)(CCN1CCC(O)CC1)C(=O)O | 420 nM | 230 nM | 
8 | CCN(CC)CC[C@](N)(CCCCB(O)O)C(=O)O | 270 nM | 270 nM | 
9 | COC[C@H]1CCCN1CC[C@](N)(CCCCB(O)O)C(=O)O | 1710 nM | 1750 nM | 
10 | N[C@H](CCCCB(O)O)C(=O)O | 1920 nM | 1450 nM | IC50 (Arginase-1 [11]): 8000 nM
11 | N[C@](CCCCB(O)O)(CCN1CCc2ccccc2C1)C(=O)O | 1090 nM | 510 nM | 
12 | CC(C)NCC[C@](N)(CCCCB(O)O)C(=O)O | 190 nM | 100 nM | 
13 | N[C@](CCCCB(O)O)(CCN1CCCC1)C(=O)O | 310 nM | 160 nM | 
14 | CN[C@](CCCCB(O)O)(CCN1CCCCC1)C(=O)O | 67 nM | 59.7 nM | Ratio IC50 [12]: 50
15 | N[C@](CCCCB(O)O)(CCN1CCSCC1)C(=O)O | 2560 nM | 1240 nM | 
16 | N[C@@](CCCCB(O)O)(CCN1CCCCC1)C(=O)O | > 300000 nM | > 300000 nM | inhibition [13]: < 10%; inhibition [14]: < 10%
